Measured values pooled from the literature.
Protocols differ between the studies behind these lines.
Cell line: HepG2
Read-out: cell growth or viability

SMILES	assay	conditions	measurement	result
CCOC(=O)c1ccc(-n2c(N)c(C#N)c(CC#N)c(C#N)c2=O)cc1	MTT	50 µM, 24 h	viability	35.1%
Cc1ccc2nc(-c3ccc(F)cc3)[nH]c2c1	MTT	48 h	IC50	80.4 µM
COc1ccc(NC(=O)c2c(Nc3ccccc3)sc(C(=O)NN=Cc3ccc(OC)c(O)c3)c2NC(C)=O)cc1	SRB	1 nM, 48 h	viability	100%
Cc1ccc2nc(-c3cccnc3)[nH]c2c1	MTT	48 h	IC50	68.4 µM
CCOC(=O)c1ccc(NC(=O)C2=C3C(=Nc4ccccc43)NC2=O)cc1	MTT	1.56 µM, 24 h	viability	100%
CC(=O)Nc1cccc(-n2c(=O)n(C3CC3)c(=O)c3c(Nc4ccc(I)cc4F)n(C)c(=O)c(C)c32)c1	resazurin	6.25 nM, 72 h	viability	68%
COc1ccc(NC(=O)c2c(Nc3ccccc3)sc(C#N)c2NC(=O)CNc2ccc(Br)cc2)cc1	SRB	100 µM, 48 h	viability	39.7%
COc1ccc(-c2nc3ccccc3n2Cc2ccccc2)cc1OC	MTT		IC50	19.9 µM
CCOC(=O)c1ccc(-n2c(-c3ccc(C)cc3)cc(-c3ccc(O)cc3)c(C#N)c2=O)cc1	MTT	6.25 µM, 24 h	viability	67.9%
COc1ccc(NC(=O)c2c(Nc3ccccc3)sc(C#N)c2NC(=O)CNc2ccc(Cl)cc2)cc1	SRB	10 µM, 48 h	viability	33.2%
CCOC(=O)c1ccc(-n2c(C)cc(C)c(C#N)c2=O)cc1	MTT	6.25 µM, 24 h	viability	90.3%
COc1ccc(NC(=O)c2c(Nc3ccccc3)sc(C#N)c2NC(=O)CNc2ccc([N+](=O)[O-])cc2)cc1	SRB	10 nM, 48 h	viability	86.4%
CCOC(=O)c1ccc(N2C(N)=C(C#N)C3(C(=O)Nc4ccccc43)C(C#N)=C2O)cc1 (stereo not drawn)	MTT	3.125 µM, 24 h	viability	69.3%
Cc1ccc2nc(-c3ccco3)[nH]c2c1	MTT	48 h	IC50	> 100 µM
COc1ccc(NC(=O)c2c(Nc3ccccc3)sc(C#N)c2NC(=O)CNc2ccccc2Cl)cc1	SRB	1 nM, 48 h	viability	101%
